Screens (PubChem)
NF-kB neuron act: NF-kB expression increase, human neuronal cells; NF-kB reporter expression; active compounds read high; fold change at 12.5 µM; hit rate 1.6% among 190,000; AID 1239; in the data active = fold change above about 3.3
APP 5'UTR act: APP 5'UTR luciferase reporter activation; activation, % at 2 µM; AID 1276; SH-SY5Y APP 5'UTR luciferase reporter, luminescence; zero percent = DMSO vehicle wells; hit rate 1% among 190,000;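 active = activation above a set limit, based on mean plus 3 SD of controls, cut at about 140% in these data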
STAT1 blocker: STAT1 signaling inhibition | NIH 3T3 STAT1-luciferase reporter, IFN-gamma, luminescence | inhibition, % at 5.5 µM | hit rate 0.35% among 200,000 | AID 920;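 active = inhibition above a set limit, the mean inhibition across all tested compounds plus 3 SD, cut at about 34% in these data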;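 also: 0% = IFN-gamma with DMSO and 100% = IFN-gamma with 300 µM nifuroxazide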
STAT3 act: increases IL-6 driven STAT3 reporter signal | U3A cells, IL-6 STAT3-luciferase reporter, luminescence; 100% = signal with IL-6 EC80 alone | activation (% of control), % at 5.6 µM | hit rate 0.91% among 190,000;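 active = activation above the screen-wide mean of compound activation plus 3 SD, cut at about 130% in these data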;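 also: 0% = background luminescence of wells with medium and substrate only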
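system = STAT3-luciferase reporter U3A cells | reagent = IL-6 stimulus at 33 ng/mL final | timing = 1 h compound pre-exposure, 6 h IL-6 stimulation, 37 °C | measured by = luminescence | evaluation = % activation versus median of IL-6-stimulated wells | control set = IL-6-only wells as 100% reference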
STAT1 act: increases IFN-gamma driven STAT1 reporter signal | NIH 3T3 STAT1-luciferase reporter, luminescence; 100% = IFN-gamma alone, no compound | activation (% of control), % at 5.5 µM | hit rate 2.6% among 200,000 | AID 932;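 active = activation above the screen-wide mean activation plus 3 SD, cut at about 130% in these data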;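 also: raw ratio to IFN-gamma control signal so 100% means no change and 0% no light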
STAT3 inh: STAT3 signaling inhibition. U3A cells, IL-6 STAT3-luciferase reporter, luminescence; host cell line lacks STAT1. inhibition, % at 5.5 µM. hit rate 0.89% among 190,000. AID 862;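 active = inhibition above the mean inhibition across all screened compounds plus 3 SD, cut at about 44% in these data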;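 also: 0% = DMSO only wells and 100% = 100 µM nifuroxazide control wells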
* marks the source's active call; other numbers are inactive results; x = no result shown. The list is not random: actives were taken first. Their share in the collection is about 4.9%.

SMILES	NF-kB neuron act	APP 5'UTR act	STAT1 blocker	STAT3 act	STAT1 act	STAT3 inh
CC(C)c1ccc(NC(=O)COc2ccccn2)cc1	1.3	42	-34	88	130*	20
O=C1c2cccc3c(N4CCCCC4)ccc(c23)C(=O)N1CCO	1.6	59	-35	95	131*	12
COc1ccc(-n2nc([N+](=O)[O-])c(=NCCc3ccc(Cl)cc3)n2O)cc1	1.3	11	-3	98	102	9
O=C(COc1ccc(Cl)cc1)Nc1ccc(Cl)cn1	1.1	40	-7	96	106	5
NS(=O)(=O)c1cc(C(=O)OCC(=O)NC2CC2)ccc1Cl	0.96	-13	-1	96	101	8
O=C(Nc1nc2ccc(Cl)cc2s1)c1ccc(Br)o1	3.5*	112	-52	87	148*	14
c1csc(-c2cnc3ccccc3n2)c1	2.6	93	-29	103	129*	1
COc1ccccc1CNC(=O)C(NC(=O)c1ccccc1)C(C)C (configuration not stated)	1.1	-1	20	99	82	2
CN(c1cc(=O)n2ccccc2n1)C1CCCCC1	1.3	20	-5	106	105	-2
Cc1cc2[nH]c3c(c[n+](C)c4ccccc34)c2cc1C	1.1	-83	-133	151*	221*	-53
CCOC(=O)C1CCN(C(=O)CNS(=O)(=O)c2cccs2)CC1	1.1	9	8	96	93	11
CCOC(=O)c1c(C)nn(Cc2cccc(Cl)c2)c1N	1.6	6	2	101	98	0
COc1cccc(C(=O)Nc2c(C)nn(-c3ccccc3)c2C)c1	1.1	-3	-5	95	102	10
OC1(c2cccc(C(F)(F)F)c2)CCN(c2ccc(-c3ccccc3)nn2)CC1	1.6	-9	-45	118	141*	-18
Cc1ccc(/C(N)=N/OC(=O)c2cccc(F)c2)cc1	4.6*	15	-40	128	137*	-34
CCOC(=O)c1cnn(-c2ccccc2)c1N	1.9	13	1	96	99	5
O=C(Nc1ccccc1Sc1ccccc1)c1ccccc1F	x	0	-6	113	105	-9
CCOC(=O)C1C(=O)OC(C)(C)C1C(C)C(=O)c1ccc(C)cc1C (configuration not stated)	1.6	-9	3	102	94	2
COc1ccc2c(c1OC)C(=O)N(c1nccs1)C2	1.5	46	-35	124	132*	-18
Cc1ccc(C(=O)Nc2sc3c(c2C#N)CCCCC3)cc1C	1.3	31	-37	121	134*	-21
CSCC[C@H](NC(=O)c1nn(C)c(=O)c2ccccc12)c1nc2ccccc2[nH]1	0.93	0	-2	112	102	-14
CC1=C(C(=O)OCc2ccc(C)cc2)C(c2ccc(O)c([N+](=O)[O-])c2)NC(=O)N1 (configuration not stated)	0.99	2	1	102	99	3
Clc1ccc(-c2nc(C3CCCCC3)no2)cc1	1.9	108	-36	99	132*	12
Cc1ccc(C(=O)Nc2cnc3ccccn3c2=O)cc1	2.6	39	-34	87	132*	14
CCc1ccc(C(=O)COC(=O)c2cccs2)cc1	1.8	156*	-23	80	115	26
SMILES	NF-kB neuron act	APP 5'UTR act	STAT1 blocker	STAT3 act	STAT1 act	STAT3 inh
CCOC(=O)N/N=C(\C)c1ccc(C)o1	1.1	-20	-2	96	102	10
CC1CCCCC1NC1=NCCCS1 (configuration not stated)	1	-1	-11	93	107	11
Cc1ccc(S(=O)(=O)Nc2ccc3c(c2)ncn3C(C)(C)C)cc1	1.1	-5	10	99	91	8
O=C(/C(=C/c1ccc(Cl)cc1)c1nc2ccccc2[nH]1)c1ccccc1	8*	84	-4	93	104	13
Cc1ccc2oc(-c3ccc(NC(=O)c4cccnc4)cc3)nc2c1	1.7	225*	-48	89	144*	16
CCOC(=O)Cc1cc(-c2ccc(F)cc2)nc2ccc3ccccc3c12	1.1	-8	-1	119	100	-24
CCOC(=O)c1c(C)c(C(=O)Nc2cc(F)ccc2F)c(C)n1C	4.3*	5	-3	103	103	0
O=C(Nc1nccs1)c1cc2c(s1)-c1ccccc1OC2	2.3	96	-51	96	146*	14
CN1CCN(/C=N/c2sc3c(c2C#N)CCCCC3)CC1	2.7	95	-50	110	146*	-10
Cn1c(SCc2ccccc2)nc2ccsc2c1=O	0.86	1	16	68	85	40
Cc1cc(C2=NNC(=Nc3ccccc3)SC2)c(C)n1C	2.1	9	-44	96	142*	13
COc1ccccc1-c1cc(C(F)(F)F)nc(S(=O)(=O)CCCC(=O)NCc2ccc(F)cc2)n1	1	-24	32	92	69	13
Cc1nc(/C=C\C(=O)O)c2cc(C)oc2n1	x	6	-4	102	104	4
O=C(O)c1ccc(-c2nc(-c3ccccc3Cl)cs2)cc1	1.8	52	-39	119	134*	-14
O=C(N/N=C/C(Br)=C/c1ccccc1)c1cccs1	7.5*	147*	-55	90	148*	15
S=C(N/N=C/c1ccc(Cl)cc1)N1CCOCC1	1.5	27	-36	98	132*	6
CCOc1cc(/C=N/Nc2cccc(C(=O)O)c2)ccc1OC(=O)c1ccccc1	12*	39	77*	56	28	55*
COc1ccc(OC)c(/C=C/C(=O)Nc2ccc3c(c2)CCC3)c1	1.1	8	-7	96	106	1
N/C(=N\OC(=O)CCc1ccccc1)c1ccccc1Cl	1.2	33	-44	99	141*	10
N/C(=N\OC(=O)c1ccc(Cl)cc1Cl)c1cccnc1	6.3*	131	-33	87	129*	19
Fc1ccc(-c2nnc3ccc(N4CCc5ccccc5C4)nn23)cc1	0.71	-3	-3	87	103	23
C/C(=N\N=c1/sc2ccccc2n1C)c1ccccn1	2	60	-49	100	142*	5
